The nature of experiment [1]: Inhibition of Escherichia coli H560 DNA gyrase assessed as DNA cleavage.
The test system of experiment [2] is Escherichia coli. The experiment can be described thus: Antibacterial activity against membrane efflux-pump deficient Escherichia coli Tol C EC2549. It counts as functional. The gist of the method: (§1)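 MIC (μg/mL) by standard broth microtitration dilution following NCCLS M7-A5 for aerobically growing bacteria. Panel: Gram-negative E. coli MC4100 (wild-type) and E. coli Tol C (membrane efflux-pump deficient); Gram-positive Enterococcus faecalis, Staphylococcus aureus and Streptococcus pyogenes.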

For the next experiment, the system named is Staphylococcus aureus. The experiment can be described thus: Antibacterial activity against Staphylococcus aureus UC-76 SA-1. It counts as functional. The gist of the method: as §1
Experiment [3] deals with Escherichia coli. The experiment can be described thus: Antibacterial activity against Escherichia coli MC4100 EC2026. Format: functional. The gist of the method:
as §1

In a further experiment the test system is Enterococcus faecalis. The experiment can be described thus: Antibacterial activity against Enterococcus faecalis MGH-2 EF1-1. It counts as functional. An outline of the steps:
as §1

Another experiment concerns Streptococcus pyogenes. The experiment can be described thus: Antibacterial activity against Streptococcus pyogenes C-203 SP1-1. Format: functional. An outline of the steps:
as §1

In brackets after ≈: the same amount, converted by molar mass. Some results are limits rather than exact numbers.

By IC50 is commonly meant the midpoint of a concentration-inhibition curve. As a reminder, the MIC is the lowest concentration found to suppress growth. `CN[C@H]1CCN(c2c(F)cc3c(=O)n(N)c(=O)n(C4CC4)c3c2Cl)C1`: the 50% inhibitory concentration (IC50) in experiment [1] came to 6.1 µM. In addition, the minimal inhibitory concentration (MIC) against Escherichia coli [2] turned out to be 0.5 µg/mL (≈ 1.36 µM); with Staphylococcus aureus, 16 µg/mL (≈ 43.5 µM); against Escherichia coli [3], 4 µg/mL (≈ 10.9 µM); with Enterococcus faecalis, 16 µg/mL (≈ 43.5 µM); in the experiment on Streptococcus pyogenes it was 8 µg/mL (≈ 21.8 µM).

On to `Cc1c(N2CCC(N)C2)c(F)cc2c(=O)n(N)c(=O)n(C3CC3)c12` (stereo not given), for which, in experiment [1], the 50% inhibitory concentration (IC50) was found to be 0.1 µM. In addition, the MIC amounted to 0.06 µg/mL (≈ 0.18 µM) against Escherichia coli [2]; 4 µg/mL (≈ 12 µM) in the experiment on Staphylococcus aureus; 1 µg/mL (≈ 3 µM) in the experiment with Escherichia coli [3]; 2 µg/mL (≈ 6 µM) against Enterococcus faecalis; 0.5 µg/mL (≈ 1.5 µM) against Streptococcus pyogenes.

`CCOc1c(N2CCC(N)C2)c(F)cc2c(=O)n(N)c(=O)n(C3CC3)c12` (stereo not given): in experiment [1], the 50% inhibitory concentration (IC50) was determined as 11 µM. For the same molecule, the MIC against Escherichia coli [2] was 4 µg/mL (≈ 11 µM); in the experiment on Staphylococcus aureus, more than 64 µg/mL; in the experiment with Escherichia coli [3], 32 µg/mL (≈ 88.1 µM); against Enterococcus faecalis, more than 64 µg/mL; against Streptococcus pyogenes it was 64 µg/mL (≈ 176 µM).

With `NCC1CCN(c2c(F)cc3c(=O)n(N)c(=O)n(C4CC4)c3c2Cl)C1` (stereo not given), in experiment [1], the IC50 is 0.3 µM. The MIC came out at 0.25 µg/mL (≈ 0.68 µM) against Escherichia coli [2]; 0.5 µg/mL (≈ 1.36 µM) in the experiment on Staphylococcus aureus; 4 µg/mL (≈ 10.9 µM) in the experiment with Escherichia coli [3]; 0.25 µg/mL (≈ 0.68 µM) against Enterococcus faecalis; 0.13 µg/mL (≈ 0.353 µM) against Streptococcus pyogenes.

Consider `CC(=O)Nn1c(=O)c2cc(F)c(N3CCC(N)C3)c(Cl)c2n(C2CC2)c1=O` (stereo not given), for which the IC50 in experiment [1] amounted to 10 µM. For the same molecule, the MIC in the experiment on Escherichia coli [2] is 2 µg/mL (≈ 5.05 µM); against Staphylococcus aureus it was more than 64 µg/mL; with Escherichia coli [3] it was 64 µg/mL (≈ 162 µM); against Enterococcus faecalis, more than 64 µg/mL; in the experiment on Streptococcus pyogenes, more than 64 µg/mL.

As for `N[C@H]1CCN(c2c(F)cc3c(=O)n(N)c(=O)n(C4CC4)c3c2Cl)C1`, the IC50 in experiment [1] was determined as 0.4 µM. Moreover, the minimum inhibitory concentration (MIC) came out at 0.13 µg/mL (≈ 0.367 µM) in the experiment with Escherichia coli [2]; 2 µg/mL (≈ 5.65 µM) in the experiment with Staphylococcus aureus; 0.5 µg/mL (≈ 1.41 µM) in the experiment with Escherichia coli [3]; 4 µg/mL (≈ 11.3 µM) against Enterococcus faecalis; 2 µg/mL (≈ 5.65 µM) in the experiment on Streptococcus pyogenes.

Take `N[C@H]1CCN(c2c(F)cc3c(=O)n(N)c(=O)n(C4CC4)c3c2C(F)(F)F)C1`: the concentration for half-maximal inhibition (IC50) in experiment [1] was 5.2 µM. The MIC in the experiment with Escherichia coli [2] stood at 0.25 µg/mL (≈ 0.645 µM); in the experiment with Staphylococcus aureus it was 32 µg/mL (≈ 82.6 µM); in the experiment on Escherichia coli [3], 8 µg/mL (≈ 20.7 µM); in the experiment with Enterococcus faecalis, 32 µg/mL (≈ 82.6 µM); with Streptococcus pyogenes it was 4 µg/mL (≈ 10.3 µM).

In the case of `O=C(O)c1cn(C2CC2)c2cc(N3CCNCC3)c(F)cc2c1=O` [CIPROFLOXACIN], the MIC is 4 µg/mL (≈ 12.1 µM) in the experiment on Staphylococcus aureus, 0.4 µg/mL (≈ 1.21 µM) in the experiment on Enterococcus faecalis and 2 µg/mL (≈ 6.04 µM) against Streptococcus pyogenes.

As for `Nc1c(F)c(N2CCC(N)C2)c(F)c2c1c(=O)n(N)c(=O)n2C1CC1` (stereo not given), the IC50 in experiment [1] was determined as 21 µM. In addition, the MIC in the experiment on Escherichia coli [2] is 1 µg/mL (≈ 2.84 µM); in the experiment on Staphylococcus aureus, 32 µg/mL (≈ 90.8 µM); against Escherichia coli [3] it was 8 µg/mL (≈ 22.7 µM); against Enterococcus faecalis it was 64 µg/mL (≈ 182 µM); with Streptococcus pyogenes, 32 µg/mL (≈ 90.8 µM).

For the molecule `Cc1c(F)c(N2CC[C@@H]([C@H](C)N)C2)c(C)c2c1c(=O)n(N)c(=O)n2C1CC1`, in experiment [1], the IC50 is 0.24 µM. For the same molecule, the minimal inhibitory concentration (MIC) in the experiment with Escherichia coli [2] came out at 0.03 µg/mL (≈ 0.0799 µM); in the experiment on Staphylococcus aureus it was 0.06 µg/mL (≈ 0.16 µM); against Escherichia coli [3], 2 µg/mL (≈ 5.33 µM); in the experiment with Enterococcus faecalis, 0.06 µg/mL (≈ 0.16 µM); in the experiment on Streptococcus pyogenes, 0.03 µg/mL (≈ 0.0799 µM).

On to `NC1CCN(c2c(F)cc3c(=O)n(N)c(=O)n(-c4ccc(F)cc4F)c3c2Cl)C1` (stereo not given), for which the 50% inhibitory concentration (IC50) in experiment [1] is more than 100 µM. The MIC is 64 µg/mL (≈ 150 µM) in the experiment on Escherichia coli [2]; more than 64 µg/mL in the experiment on Staphylococcus aureus; more than 64 µg/mL in the experiment on Escherichia coli [3]; more than 64 µg/mL with Enterococcus faecalis; more than 64 µg/mL in the experiment with Streptococcus pyogenes.

Consider `Cc1c(N2CC[C@@H]([C@H](C)N)C2)c(F)cc2c(=O)n(N)c(=O)n(C3CC3)c12`, for which the half-inhibitory concentration (IC50) in experiment [1] is 0.2 µM. For the same molecule, the minimal inhibitory concentration (MIC) against Escherichia coli [2] was 0.03 µg/mL (≈ 0.083 µM); against Staphylococcus aureus, 0.06 µg/mL (≈ 0.166 µM); in the experiment with Escherichia coli [3], 1 µg/mL (≈ 2.77 µM); against Enterococcus faecalis, 0.06 µg/mL (≈ 0.166 µM); with Streptococcus pyogenes, 0.015 µg/mL (≈ 0.0415 µM).

With `COc1c(N2CCC(N)C2)c(F)cc2c(=O)n(N)c(=O)n(C3CC3)c12` (stereo not given), the IC50 in experiment [1] stood at 4.3 µM. The MIC against Escherichia coli [2] turned out to be 0.5 µg/mL (≈ 1.43 µM); with Staphylococcus aureus, 8 µg/mL (≈ 22.9 µM); against Escherichia coli [3], 4 µg/mL (≈ 11.4 µM); in the experiment with Enterococcus faecalis, 8 µg/mL (≈ 22.9 µM); against Streptococcus pyogenes it was 4 µg/mL (≈ 11.4 µM).

As for `N[C@H]1CCN(c2cc3c(cc2F)c(=O)n(N)c(=O)n3CC2CC2)C1`, the IC50 in experiment [1] is 20 µM. Further, the MIC against Escherichia coli [2] was 8 µg/mL (≈ 24 µM); against Staphylococcus aureus, more than 64 µg/mL; against Escherichia coli [3], more than 64 µg/mL; in the experiment on Enterococcus faecalis it was more than 64 µg/mL; with Streptococcus pyogenes, more than 64 µg/mL.

For the molecule `N[C@H]1CCN(c2cc3c(cc2F)c(=O)n(N)c(=O)n3C2CC2)C1`, in experiment [1], the 50% inhibitory concentration (IC50) was found to be 1.6 µM. Besides, the MIC came out at 1 µg/mL (≈ 3.13 µM) in the experiment with Escherichia coli [2]; 64 µg/mL (≈ 200 µM) in the experiment on Staphylococcus aureus; 8 µg/mL (≈ 25.1 µM) against Escherichia coli [3]; 32 µg/mL (≈ 100 µM) with Enterococcus faecalis; 16 µg/mL (≈ 50.1 µM) against Streptococcus pyogenes.

Regarding `NC1CCN(c2cc(F)c3c(=O)n(N)c(=O)n(C4CC4)c3c2F)C1` (stereo not given), the concentration for half-maximal inhibition (IC50) in experiment [1] stood at 17 µM. Also, the minimal inhibitory concentration (MIC) is 4 µg/mL (≈ 11.9 µM) against Escherichia coli [2]; more than 64 µg/mL against Staphylococcus aureus; 32 µg/mL (≈ 94.9 µM) in the experiment on Escherichia coli [3]; more than 64 µg/mL in the experiment with Enterococcus faecalis; more than 64 µg/mL in the experiment on Streptococcus pyogenes.

`NC1CCN(c2c(F)cc3c(=O)n(N)c(=O)n(C4CC4)c3c2F)C1` (stereo not given): the 50% inhibitory concentration (IC50) in experiment [1] stood at 1.3 µM. The MIC in the experiment with Escherichia coli [2] is 0.25 µg/mL (≈ 0.741 µM); against Staphylococcus aureus, 8 µg/mL (≈ 23.7 µM); in the experiment with Escherichia coli [3], 2 µg/mL (≈ 5.93 µM); in the experiment with Enterococcus faecalis, 8 µg/mL (≈ 23.7 µM); against Streptococcus pyogenes, 4 µg/mL (≈ 11.9 µM).

Take `NC1CCN(c2c(F)cc3c(=O)n(N)c(=O)n(C4CCC4)c3c2Cl)C1` (stereo not given): in experiment [1], the IC50 worked out at 23 µM. Also, the minimal inhibitory concentration (MIC) is 2 µg/mL (≈ 5.44 µM) in the experiment with Escherichia coli [2]; more than 64 µg/mL against Staphylococcus aureus; 16 µg/mL (≈ 43.5 µM) in the experiment with Escherichia coli [3]; more than 64 µg/mL against Enterococcus faecalis; more than 64 µg/mL in the experiment with Streptococcus pyogenes.

On to `NC1CCN(c2c(F)c(F)c3c(=O)n(N)c(=O)n(C4CC4)c3c2F)C1` (stereo not given), for which the IC50 in experiment [1] stood at 3 µM. Further, the minimum inhibitory concentration (MIC) against Escherichia coli [2] turned out to be 0.5 µg/mL (≈ 1.41 µM); with Staphylococcus aureus, 16 µg/mL (≈ 45 µM); against Escherichia coli [3] it was 2 µg/mL (≈ 5.63 µM); against Enterococcus faecalis it was 32 µg/mL (≈ 90.1 µM); with Streptococcus pyogenes, 16 µg/mL (≈ 45 µM).

Regarding `NCC1CCN(c2c(Cl)cc3c(=O)n(N)c(=O)n(C4CC4)c3c2Cl)C1` (stereo not given), the half-inhibitory concentration (IC50) in experiment [1] turned out to be 1.2 µM. The MIC against Escherichia coli [2] amounted to 0.5 µg/mL (≈ 1.3 µM); with Staphylococcus aureus it was 4 µg/mL (≈ 10.4 µM); in the experiment on Escherichia coli [3], 16 µg/mL (≈ 41.6 µM); with Enterococcus faecalis it was 4 µg/mL (≈ 10.4 µM); in the experiment with Streptococcus pyogenes it was 2 µg/mL (≈ 5.2 µM).

As to `CC(C)n1c(=O)n(N)c(=O)c2cc(F)c(N3CCC(N)C3)c(Cl)c21` (stereo not given), the IC50 in experiment [1] was 98 µM. The MIC with Escherichia coli [2], against Staphylococcus aureus, in the experiment with Escherichia coli [3], against Enterococcus faecalis and in the experiment on Streptococcus pyogenes was more than 64 µg/mL in each case.

Take `Cc1c(N2CC[C@@H]([C@H](C)N)C2)c(F)c(C(F)F)c2c(=O)n(N)c(=O)n(C3CC3)c12`: the IC50 in experiment [1] turned out to be 8.2 µM. Also, the MIC against Escherichia coli [2] worked out at 1 µg/mL (≈ 2.43 µM); in the experiment with Staphylococcus aureus it was 1 µg/mL (≈ 2.43 µM); against Escherichia coli [3], 64 µg/mL (≈ 156 µM); in the experiment with Enterococcus faecalis it was 1 µg/mL (≈ 2.43 µM); against Streptococcus pyogenes, 0.25 µg/mL (≈ 0.608 µM).

With `CCn1c(=O)n(N)c(=O)c2cc(F)c(N3CC[C@H](N)C3)cc21`, in experiment [1], the IC50 is 35 µM. Besides, the MIC is 16 µg/mL (≈ 52.1 µM) with Escherichia coli [2]; more than 64 µg/mL with Staphylococcus aureus; 64 µg/mL (≈ 208 µM) against Escherichia coli [3]; more than 64 µg/mL in the experiment with Enterococcus faecalis; more than 64 µg/mL in the experiment with Streptococcus pyogenes.

Regarding `CN[C@H]1CCN(c2c(F)cc3c(=O)n(NC)c(=O)n(C4CC4)c3c2Cl)C1`, the MIC against Escherichia coli [2] was 8 µg/mL (≈ 21 µM); against Staphylococcus aureus, more than 64 µg/mL; against Escherichia coli [3], more than 64 µg/mL; with Enterococcus faecalis it was more than 64 µg/mL; against Streptococcus pyogenes, more than 64 µg/mL.
